Assay results: publication PMC10336577 (Saudi Pharmaceutical Journal : SPJ, 2023)
Values after ≈ are worked out from the molar mass of the structure shown. Values joined by “and” are separate entries in the source; they are usually repeats but may differ in a detail not shown here. Equal entries are not always repeated. Where two headings read alike, the source gives them in different places.

Key:
[1] = tested on: MDA-MB-231 cell line; assay: MTT cytotoxicity assay, MDA-MB-231; type: cell-based; conditions: for IC50: Homo sapiens, MDA-MB-231, 24 h, read-out: IC50, MDA-MB-231
Procedure, shortened: (§1)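 Human lines were obtained from ATCC. MCF-7 and MDA-MB-231 were grown in DMEM with 10% FBS, and MCF-10A in DMEM-F12 with 10% FBS, all at 37 °C, 5% CO2. Cells were seeded at 1×10^4 per well, given varying concentrations of extract or test compound, and PBS-washed after 24 h. MTT was applied for 4 h at 37 °C and formazan dissolved in DMSO, with absorbance read at 570 nm. Hydrogen peroxide was the positive control. Runs were done in triplicate, with % viability and IC50 calculated.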

[2] = tested on: MCF-7 cell line; assay: MTT cytotoxicity assay, MCF-7; type: cell-based; conditions: for IC50: Homo sapiens, MCF7, 24 h, read-out: IC50, MCF-7
Procedure, shortened: as §1

[3] = tested on: MCF-10A non-tumorigenic breast epithelial cell line; assay: MTT cytotoxicity assay, MCF-10A; type: cell-based; conditions: 24 h; for IC50: Homo sapiens, MCF-10A, read-out: IC50, MCF-10A
Procedure, shortened: as §1

[4] = tested on: HCT-116 human colon cancer cell line; conditions: ref Znati et al., 2014; cited from earlier work
[5] = tested on: HEP-G2 hepatocellular carcinoma cells; conditions: 25–400 μg/mL, 72 h, MTT assay; ref Gevrenova et al., 2016; cited from earlier work
[6] = tested on: OVCAR-3 human ovary cell line; conditions: ref Znati et al., 2014; cited from earlier work
[7] = tested on: IGROV-1 human ovary cell line; conditions: ref Znati et al., 2014; cited from earlier work
[8] = tested on: MDA-MB-231 cell line; assay: Annexin V-FITC/PI flow cytometry, MDA-MB-231; type: cell-based; conditions: 48 h; for viable cells, MDA-MB-231: quadrant LL, highest doses of compounds; for early apoptotic cells, MDA-MB-231: quadrant LR; for necrotic cells, MDA-MB-231: quadrant UL; for late apoptotic cells, MDA-MB-231: quadrant UR
[9] = tested on: HT-1080 fibrosarcoma cell line; conditions: ref Rajendra et al., 2011, cited from earlier work
[10] = tested on: Bel-7402 human hepatocellular carcinoma; conditions: ref Sun et al. 2006; cited from earlier work
[11] = tested on: SGC-7901 human gastric cancer cell line; conditions: ref Sun et al. 2006; cited from earlier work
[12] = tested on: A375-S2 human malignant melanoma; conditions: ref Sun et al. 2006; cited from earlier work
[13] = tested on: MCF-7 cell line; assay: Annexin V-FITC/PI flow cytometry, MCF-7; type: cell-based; conditions: 48 h
[14] = tested on: HeLa human uterine carcinoma; conditions: ref Sun et al. 2006; cited from earlier work
[15] = tested on: SK-BR-3 human breast cancer cell line; conditions: read-out: IC50, SK-BR-3; ref Bender and Atalay, 2018; cited from earlier work
[16] = tested on: MDA-MB-468 human breast cancer cell line; conditions: read-out: IC50, MDA-MB-468; ref Bender and Atalay, 2018; cited from earlier work
[17] = tested on: breast cancer cell lines (MCF-7 and MDA-MB-231); assay: MTT cytotoxicity on the breast cancer cell lines; type: cell-based; conditions: MCF-7 and MDA-MB-231, MTT
[18] = tested on: BT-20 human breast cancer cell line; conditions: read-out: IC50, BT-20; ref Bender and Atalay, 2018; cited from earlier work
[19] = tested on: PLC/PRF/5 hepatocellular carcinoma cell line; conditions: 100 µM; ref Refolo et al., 2018; cited from earlier work
[20] = tested on: HepG2 hepatocellular carcinoma cell line; conditions: 100 µM; ref Refolo et al., 2018; cited from earlier work
[21] = tested on: MIA PaCa-2 pancreatic cancer cell line; conditions: read-out: IC50, MIA PaCa-2; ref Boukes and Venter, 2016; cited from earlier work
[22] = tested on: INS-1 pancreatic cancer cell line; conditions: read-out: IC50, INS-1; ref Boukes and Venter, 2016; cited from earlier work
[23] = tested on: A549 human non-small cell lung cancer cell line; conditions: ref Yang et al., 2017, cited from earlier work
[24] = tested on: cells; assay: Cell death type; type: cell-based
Procedure, shortened: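 MCF-7, MDA-MB-231 and MCF-10A cells were seeded at 3×10^5 cells per well in six-well plates and held 24 h at 37 °C, 5% CO2. They were exposed 48 h to the highest test-compound doses, trypsinised, PBS-washed and pelleted at 1500 rpm for 5 min. Cells were stained with Annexin V-FITC/PI in 1X binding buffer for 15 min at 37 °C in the dark, then run by flow cytometry. Viable, early/late apoptotic and necrotic cells are given as % of total, in triplicate.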

[25] = tested on: DU145 prostate cancer cell; conditions: ref Lewinska et al., 2015, cited from earlier work
[26] = tested on: DU-145 prostate cancer cell line; conditions: ref Manthey and Guthrie, 2002; cited from earlier work
[27] = tested on: A431 cells; conditions: MTT assay; ref Buddhan and Manoharan, 2017; cited from earlier work
[28] = tested on: DMS-114 human lung cancer cell line; conditions: ref Manthey and Guthrie, 2002; cited from earlier work
[29] = tested on: SK-MEL5 melanoma cancer cell line; conditions: ref Manthey and Guthrie, 2002; cited from earlier work
[30] = tested on: HT-29 colon cancer cell line; conditions: ref Manthey and Guthrie, 2002; cited from earlier work
[31] = MTT assay, 24 h, ± standard deviation

## COc1cc(-c2oc3cc(O)cc(O)c3c(=O)c2O[C@@H]2O[C@H](CO[C@@H]3O[C@@H](C)[C@H](O)[C@@H](O)[C@H]3O)[C@@H](O)[C@H](O)[C@H]2O)ccc1O [Compound 2, Isorhamnetin-3-O-rutinoside]
[1]
  IC50: 77.8 ± 39.9 µg/mL (≈ 125 µM)
[2]
  IC50: 137 ± 8.62 µg/mL (≈ 220 µM)
[3]
  IC50: 133 ± 23.5 µg/mL (≈ 214 µM)
[4]
  concentration up to which no cytotoxic activity was shown, HCT-116: > 100 µM
[5]
  hepatoprotective activity, HEP-G2: no significant hepatoprotective activity
[6]
  concentration up to which no cytotoxic activity was shown, OVCAR-3: > 100 µM
[7]
  concentration up to which no cytotoxic activity was shown, IGROV-1: > 100 µM
[8]
  viable cells, MDA-MB-231: 63%

## O=C(O)/C=C/c1ccc(O)c(O)c1 [Compound 4, Caffeic acid]
[9]; 50 µg/mL
  cell viability, HT-1080: 15%
[9]; 30, 40, and 50 μg/mL
  inhibition of HT-1080 cell line: notably inhibited
[1]
  IC50: 64 ± 4.11 µg/mL (≈ 355 µM)
[2]
  IC50: 40.3 ± 2.84 µg/mL (≈ 224 µM)
[3]
  IC50: 149 ± 14.1 µg/mL (≈ 825 µM)
[10]
  concentration up to which no cytotoxic activity was shown, Bel-7402: > 100 µg/mL
[11]
  concentration up to which no cytotoxic activity was shown, SGC-7901: > 100 µg/mL
[12]
  concentration up to which no cytotoxic activity was shown, A375-S2: > 100 µg/mL
[13]; quadrant LR, doses as b44
  early apoptotic cells, MCF-7: 52%
[13]; quadrant UL, doses as b44
  necrotic cells, MCF-7: 3%
[13]; quadrant UR, doses as b44
  late apoptotic cells, MCF-7: 13%
[14]
  concentration up to which no cytotoxic activity was shown, HeLa: > 100 µg/mL
[8]
  viable cells, MDA-MB-231: 30%
  early apoptotic cells, MDA-MB-231: 52%
  necrotic cells, MDA-MB-231: 3%
  late apoptotic cells, MDA-MB-231: 13%

## OO [Compound H2O2, hydrogen peroxide, reference compound]
[1]; [31]
  IC50, MDA-MB-231: 8.48 ± 3.53 µg/mL and 11.86 ± 2.43 µg/mL and 11.45 ± 1.52 µg/mL
[2]; [31]
  IC50, MCF-7: 7.45 ± 12.77 µg/mL and 10.11 ± 0.90 µg/mL and 11.97 ± 6.72 µg/mL and 9.91 ± 0.31 µg/mL
[3]; MTT assay, ± standard deviation
  IC50, MCF-10A: 10.32 ± 3.60 µg/mL and 11.40 ± 3.60 µg/mL and 9.77 ± 8.56 µg/mL and 12.58 ± 9.77 µg/mL
[13]; doses as b44
  percentage of cell death, MCF-7: 70%
[13]; quadrant LL, H2O2 17, Compound 1 24, 2 156, 3 372, 4 30, 5 710, 6 60 µg/mL
  viable cells, MCF-7: 30%
[8]
  percentage of cell death, MDA-MB-231: 79%
  viable cells, MDA-MB-231: 21%

## O=C(/C=C/c1ccc(O)c(O)c1)O[C@@H]1C[C@](O)(C(=O)O)C[C@@H](O)[C@H]1O [Compound 5, Chlorogenic acid]
[1]
  IC50: 361 ± 4.83 µg/mL (≈ 1020 µM)
[15]
  IC50: 882 µM
[2]
  IC50: 371 ± 9.49 µg/mL (≈ 1050 µM)
[3]
  IC50: 356 ± 19.1 µg/mL (≈ 1010 µM)
[16]
  IC50: 940 µM
[17]
  concentration up to which no cytotoxic activity was shown: > 360 µg/mL
[18]
  IC50: 1100 µM
[19]
  effect on Regorafenib-mediated cell growth inhibition, PLC/PRF/5: enhanced
[20]
  effect on Regorafenib-mediated cell growth inhibition, HepG2: enhanced
[8]
  viable cells, MDA-MB-231: 51%

## O=c1c(O[C@@H]2O[C@H](CO)[C@H](O)[C@H](O)[C@H]2O)c(-c2ccc(O)c(O)c2)oc2cc(O)cc(O)c12 [Compound 3, Quercetin-3-O-galactoside]
[1]
  IC50: 141 ± 14 µg/mL (≈ 304 µM)
[2]
  IC50: 147 ± 7.32 µg/mL (≈ 317 µM)
[21]
  IC50: 50 µM
[3]
  IC50: 127 ± 12.5 µg/mL (≈ 273 µM)
[17]
  concentration up to which no cytotoxic activity was shown: > 100 µg/mL
[22]
  IC50: 50 µM
[8]
  viable cells, MDA-MB-231: 46%
  early apoptotic cells, MDA-MB-231: 22%
  necrotic cells, MDA-MB-231: 6%
  late apoptotic cells, MDA-MB-231: 26%
[23]; 10–100 µM, time- and dose-dependent
  cell viability of A549: inhibited cell viability
[23]; 24 h, dose-dependent
  percentage of apoptotic cells, A549: significant increase

## COc1ccc(-c2cc(=O)c3c(O)cc(O[C@@H]4O[C@H](CO[C@@H]5O[C@@H](C)[C@H](O)[C@@H](O)[C@H]5O)[C@@H](O)[C@H](O)[C@H]4O)cc3o2)cc1O [Compound 1, Diosmetin-7-O-rutinoside]
[24]
  type of cell death causing the cytotoxic effect: necrosis
[1]
  IC50: 12.9 ± 12.2 µg/mL (≈ 21.2 µM)
[25]; 50 µM
  DU145 cell viability: 70%
[25]; 250 µM
  DU145 cell viability: 40%
[2]
  IC50: 13.7 ± 11 µg/mL (≈ 22.4 µM)
[3]
  IC50: 8.66 ± 20.5 µg/mL (≈ 14.2 µM)
[26]
  concentration up to which no cytotoxic activity was shown, DU-145: > 200 µM
[27]
  IC50, A431: 45 µg/mL (≈ 73.9 µM)
[28]
  concentration up to which no cytotoxic activity was shown, DMS-114: > 200 µM
[29]
  concentration up to which no cytotoxic activity was shown, SK-MEL5: > 200 µM
[30]
  concentration up to which no cytotoxic activity was shown, HT-29: > 200 µM
[8]
  viable cells, MDA-MB-231: 56%
